Measurements: ChEMBL document CHEMBL4334455, “Synthesis of Usnic Acid Derivatives and Evaluation of Their Antiproliferative Activity against Cancer Cells” (J Nat Prod, 2019)
Calls of active or inactive are those of the source. The calls are words filed in the database; no cut-off is given here.

How the values were obtained:
MCF7 [1] = experiment: Induction of apoptosis in human MCF7 cells assessed as reduction in Bcl-2 expression at 8.7 uM after 24 hrs by immunoblot analysis relative to control; format: functional
In short: (§1)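 Proteins run on SDS-PAGE, transferred to PVDF, blocked in 5% milk/PBS, primary antibody overnight at 4 °C (cleaved PARP, Bax, Bcl-2), secondary 1 h at room temperature. Reprobed for β-actin; densitometry corrected for loading.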

MCF7 [2] = experiment: Induction of vacuolization in human MCF7 cells at 8.7 uM after 24 hrs in presence of 50 uM dynamin inhibitor, dynasore by light microscopic analysis; format: functional, cell-based
MCF7 [3] = experiment: Induction of cell cycle arrest in human MCF7 cells assessed as accumulation of cells at S phase at 2.9 uM after 24 hrs by Propidium iodide staining based flow cytometric analysis (reference value: 23.75 +/- 1.87%); format: functional
MCF7 [4] = experiment: Antiproliferative activity against human MCF7 cells assessed as reduction in cell viability at 8.7 uM after 24 hrs in presence of 50 uM dynamin inhibitor, dynasore by MTT assay relative to control; format: functional, cell-based
HeLa [5] = experiment: Cell cycle arrest in human HeLa cells assessed as reduction in cell population at S phase at 2.9 to 8.7 uM after 24 hrs by propidium iodide staining based flow cytometric analysis; format: functional
HeLa [6] = experiment: Anticlonogenic activity against human HeLa cells assessed as reduction in colony formation at 2.9 to 11.6 uM incubated for 24 hrs followed by recovery period of 2 weeks by culturing cells in drug-free medium by crystal violet staining based assay; format: functional, cell-based
In short: (§2)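 Cells (1 × 10⁶) plated, after 24 h given fresh medium with derivative at 1, 2, 3 or 4 μg mL⁻¹ for 24 h; then trypsinized, counted, 8 × 10² replated into two plates in compound-free medium. After 2 weeks fixed with 6.0% glutaraldehyde, stained with 0.5% crystal violet; colonies of ≥50 cells counted. Mean ± SE of three experiments in duplicate.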

PC-3 [7] = experiment: Anticlonogenic activity against human PC3 cells assessed as reduction in colony formation at 2.9 to 11.6 uM incubated for 24 hrs followed by recovery period of 2 weeks by culturing cells in drug-free medium by crystal violet staining based assay; format: functional, cell-based; in short: as §2
PC-3 [8] = experiment: Antiproliferative activity against human PC3 cells assessed as reduction in cell viability after 48 hrs by MTT assay; format: functional, cell-based; conditions: PC-3, 48 h
In short: (§3)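 Cells seeded at 4 × 10³/well for 24 h runs and for PC-3, or 2 × 10³/well for MCF-7 and HeLa 48 h runs, and attached overnight. Medium replaced with compound-containing medium for 24 or 48 h. MTT (4 mg mL⁻¹) added for the final 3 h, formazan dissolved in DMSO, absorbance read at 570 nm (reference 660 nm). IC₅₀ calculated from at least three independent experiments in duplicate, mean ± SE.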

HeLa [9] = experiment: Antiproliferative activity against human HeLa cells assessed as reduction in cell viability after 24 hrs by MTT assay; format: functional, cell-based; in short: as §3
MCF7 [10] = experiment: Induction of cell cycle arrest in human MCF7 cells assessed as accumulation of cells at S phase at 8.7 uM after 24 hrs by Propidium iodide staining based flow cytometric analysis (reference value: 23.75 +/- 1.87%); format: functional
MCF7 [11] = experiment: Induction of cell cycle arrest in human MCF7 cells assessed as accumulation of cells at G0/G1 phase at 2.9 uM after 24 hrs by Propidium iodide staining based flow cytometric analysis (reference value: 47.8 +/- 0.42%); format: functional
HeLa [12] = experiment: Induction of cell cycle arrest in human HeLa cells assessed as accumulation of cells at G0/G1 phase 2.9 to 8.7 uM after 24 hrs by propidium iodide staining based flow cytometric analysis (reference value: 44%); format: functional
MCF7 [13] = experiment: Induction of cell cycle arrest in human MCF7 cells assessed as accumulation of cells at G2/M phase at 2.9 uM after 24 hrs by Propidium iodide staining based flow cytometric analysis (reference value: 27 +/- 2.97%); format: functional
MCF7 [14] = experiment: Induction of apoptosis in human MCF7 cells assessed as increase in Bax level at 8.7 uM after 24 hrs by immunoblot analysis relative to control; format: functional; in short: as §1
MCF7 [15] = experiment: Induction of endocytosis in human MCF7 cells at 2.9 to 8.7 uM after 24 hrs by lucifer yellow staining based fluorescence microscopic analysis; format: functional, cell-based
In short: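 MCF-7 cells treated 24 h with 2.9 or 8.7 μM derivative, stained with 75 μM Lucifer Yellow, washed, and examined by fluorescence microscopy at 1000×.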

| Compound | fold change (FC) (MCF7 [1]) | Activity (MCF7 [2]) | Activity (MCF7 [3]) [%] | inhibition (MCF7 [4]) | Activity (HeLa [5]) | inhibition (HeLa [6]) | inhibition (PC-3 [7]) | IC50 (PC-3 [8]) [µM] | IC50 (HeLa [9]) [µM] | Activity (MCF7 [10]) [%] | Activity (MCF7 [11]) [%] | Activity (HeLa [12]) | Activity (MCF7 [13]) [%] | fold change (FC) (MCF7 [14]) | Activity (MCF7 [15]) |
| --- | --- | --- | --- | --- | --- | --- | --- | --- | --- | --- | --- | --- | --- | --- | --- |
| CC(=O)c1c(O)c(C)c(O)c2c1OC1=Cc3onc(C)c3C(=O)[C@]12C | 0.2 | inactive | 11.15 | Active | Active | Active | Active | 3.1 | 1 | 7.25 | 70.25 | 51 - 65% | 16.4 | 2.1 | Active |
| CC(=O)c1c(O)c(C)c(O)c2c1OC1=Cc3onc(C)c3C(=O)C12C (racemic) | 0.3 | inactive | 10.1 | Active | Active | Active | Active | 2.8 | 1 | 8.35 | 71.85 | 51 - 65% | 16.2 | 1.1 | Active |
